According to ChEMBL document CHEMBL1123101, “Pseudosymmetry and bioisosterism in biaryl pyridyl competitive histamine H2-receptor antagonists” (J Med Chem, 1985):
Active and inactive are the calls of the source. The calls are words filed in the database; no cut-off is given here.

Columns and labels:
[1] = tested on: Canis familiaris; assay: Maximum percent inhibition of acid output in pentagastrin-stimulated Heidenhain pouch dog following 1 mg/kg i.v. administration.; format: functional; conditions: Canis lupus familiaris, route intravenous
How it was run: (§1)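 Fasted unanesthetized Heidenhain pouch dogs, with acid output stimulated to near maximum by continuous pentagastrin infusion into a leg vein. Gastric juice was collected every 30 min, ten collections per dog. Acid was titrated to pH 7.4 with 0.1 N NaOH. Compound or vehicle was given iv 90 min after the infusion started. Percent inhibition compares the lowest post-dose acid output with the mean output just before dosing. Single experiments.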

[2] = tested on: Canis familiaris; assay: Maximum percent inhibition of acid output in pentagastrin-stimulated Heidenhain pouch dog following 10 mg/kg i.v. administration.; format: functional; conditions: Canis lupus familiaris, route intravenous; how it was run: as §1
[3] = target: Histamine H2 receptor (Cavia porcellus) (UniProt P47747); assay: Dissociation constant of H2 receptor antagonist activity against guinea pig atrium; format: functional, tissue-based; conditions: Cardiac atrium
[4] = tested on: Canis familiaris; assay: Maximum percent inhibition of acid output in pentagastrin-stimulated Heidenhain pouch dog at dose (5 mg/kg) administered intravenously; format: functional; conditions: Canis lupus familiaris, iv; how it was run: as §1
[5] = tested on: Canis familiaris; assay: Maximum percent inhibition of acid output in pentagastrin-stimulated Heidenhain pouch dog at dose (25 mg/kg) administered intravenously; format: functional; conditions: Canis lupus familiaris, iv; how it was run: as §1
[6] = tested on: Canis familiaris; assay: Antisecretory dose in mg/kg required for 50% inhibition in dogs by intravenous administration; format: functional, Canis lupus familiaris
How it was run: (§2)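 Pentagastrin-stimulated Heidenhain pouch dogs were dosed iv, and acid output was titrated from 30-min collections. Percent inhibition compares the lowest post-dose output with the pre-dose mean. The dose giving 50% inhibition came from linear regression of log dose on percent inhibition in n dogs.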

[7] = Partition coefficient (logP); format: physicochemical; conditions: octanol/water
[8] = tested on: Canis familiaris; assay: Maximum percent inhibition of acid output in pentagastrin-stimulated Heidenhain pouch dog at dose (23 mg/kg) administered intravenously; format: functional; conditions: Canis lupus familiaris, iv; how it was run: as §1
[9] = tested on: Canis familiaris; assay: Maximum percent inhibition of acid output in pentagastrin-stimulated Heidenhain pouch dog at dose(mg/kg) administered intravenously; format: functional, Canis lupus familiaris; how it was run: as §1
[10] = species: Canis familiaris; assay: Effective dose for acid output in pentagastrin-stimulated Heidenhain pouch dog; format: functional, Canis lupus familiaris; how it was run: as §2
[11] = target: Histamine H2 receptor (Cavia porcellus) (UniProt P47747); assay: Dissociation constant of H2 receptor antagonist activity against guinea pig atrium;NA means not active; format: functional, tissue-based; conditions: Cardiac atrium
How it was run: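 Right atria from guinea pigs killed by a blow to the head, hung isometrically in oxygenated (95% O2/5% CO2) Krebs–Henseleit buffer at pH 7.4 and 32 ± 2 °C, and stabilized about 1 h. Histamine dose–response curves were run before and after antagonist at set final concentrations, with 3- or 30-min drug equilibration. DR is the ratio of half-maximal histamine concentrations. KB = B/(DR − 1). Schild slope is log(DR − 1) vs log B.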

[12] = tested on: Canis familiaris; assay: Maximum percent inhibition of acid output in pentagastrin-stimulated Heidenhain pouch dog at dose (9 mg/kg) administered intravenously; format: functional; conditions: Canis lupus familiaris, iv; how it was run: as §1
[13] = tested on: Canis familiaris; assay: Maximum percent inhibition of acid output in pentagastrin-stimulated Heidenhain pouch dog at dose (8 mg/kg) administered intravenously; format: functional; conditions: Canis lupus familiaris, iv; how it was run: as §1
[14] = tested on: Canis familiaris; assay: Maximum percent inhibition of acid output in pentagastrin-stimulated Heidenhain pouch dog at dose (0.5 mg/kg) administered intravenously; format: functional; conditions: Canis lupus familiaris, iv; how it was run: as §1

Sequence of Histamine H2 receptor (Cavia porcellus) (P47747 whole entry): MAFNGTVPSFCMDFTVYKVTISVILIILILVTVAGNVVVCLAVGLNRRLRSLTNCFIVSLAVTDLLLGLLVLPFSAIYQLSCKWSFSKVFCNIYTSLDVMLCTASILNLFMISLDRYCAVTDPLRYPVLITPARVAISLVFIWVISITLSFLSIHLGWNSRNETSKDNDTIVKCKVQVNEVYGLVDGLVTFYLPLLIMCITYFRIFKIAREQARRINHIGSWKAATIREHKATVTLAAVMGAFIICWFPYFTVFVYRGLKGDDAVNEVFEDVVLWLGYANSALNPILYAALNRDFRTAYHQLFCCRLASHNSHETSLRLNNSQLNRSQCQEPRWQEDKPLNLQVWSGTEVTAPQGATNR

SMILES | KB [3] [µM] | logP [7] | inhibition in vivo at 1 mg/kg [1] [%] | inhibition in vivo at 10 mg/kg [2] [%] | -Log I50 [6] | other results
Nc1n[nH]c(-c2ccnc(N3CCCC3)c2)n1 | – | – | 0 | – | – | –
Cc1n[nH]c(-c2ccnc(Cc3ccccc3)c2)n1 | – | – | – | 31 | – | –
CCNc1cc(-c2n[nH]c(NC)n2)ccn1 | 1.3 | – | 35 | 72 | – | –
Cc1cc(-c2n[nH]c(N)n2)ccn1 | 13 | – | 26 | – | – | inhibition in vivo at 5 mg/kg [4]: 60%
Cc1nc(-c2ccncc2)c[nH]1 | – | – | – | – | – | inhibition in vivo at 25 mg/kg [5]: 56%
Cc1ccc(CNc2cc(-c3n[nH]c(N)n3)ccn2)cc1C | 0.11 | 3.08 | – | – | -0.718 | inhibition in vivo at 5 mg/kg [4]: 49%
CCCNc1cc(-c2n[nH]c(N)n2)ccn1 | 0.77 | 1.61 | 33 | – | -0.379 | inhibition in vivo at 5 mg/kg [4]: 64%
Nc1n[nH]c(-c2ccnc(NCCO)c2)n1 | 2 | 0.24 | – | 34 | -1.31 | –
Nc1n[nH]c(-c2ccnc(NCCc3ccccc3)c2)n1 | 1.9 | 2.63 | – | 50 | -1 | –
CN/C(=N\CCSCc1nc[nH]c1C)NC#N [CIMETIDINE] | – | – | – | – | – | ED50 [10]: 1.02 mg/kg
CCNc1cc(-c2n[nH]c(Cc3ccccc3)n2)ccn1 | – | – | – | 19 | – | KB [11]: inactive
C=CCNc1cc(-c2nc(N)n[nH]2)ccn1 | 0.48 | 1.26 | 31 | – | -0.37 | –
CCCCNc1cc(-c2n[nH]c(N)n2)ccn1 | 0.67 | 2.15 | 29 | – | -0.5 | inhibition in vivo at 9 mg/kg [12]: 69%
CCCc1n[nH]c(-c2ccnc(NCC)c2)n1 | 11 | – | – | 45 | – | –
Cc1n[nH]c(-c2ccnc(CO)c2)n1 | 23 | – | – | 7 | – | –
CCN(C)c1cc(-c2n[nH]c(N)n2)ccn1 | – | – | 42 | – | – | –
Nc1n[nH]c(-c2ccnc(NCCCc3ccccc3)c2)n1 | – | 3.05 | – | 30 | – | –
Nc1n[nH]c(-c2ccnc(Nc3ccccc3)c2)n1 | – | – | – | 0 | – | –
CCNc1cc(-c2c[nH]c(N)n2)ccn1 | 3.3 | – | 22 | 74 | – | –
CCNc1cc(-c2n[nH]c(CO)n2)ccn1 | 4.5 | – | 20 | 53 | – | –
CCNc1cc(-c2n[nH]c(CC)n2)ccn1 | 1.3 | – | – | – | – | inhibition in vivo at 5 mg/kg [4]: 17%
Nc1cc(-c2n[nH]c(N)n2)ccn1 | 2.2 | 0.11 | – | – | -0.306 | ED50 [10]: 2.35 mg/kg

Continued, in another order:

KB [3] [µM] | logP [7] | SMILES | inhibition in vivo at 1 mg/kg [1] [%] | inhibition in vivo at 10 mg/kg [2] [%] | -Log I50 [6] | other results
1.8 | – | CCc1cc(-c2n[nH]c(N)n2)ccn1 | – | – | – | inhibition in vivo at 5 mg/kg [4]: 55%
0.55 | – | CCNc1cc(-c2n[nH]c(C)n2)ccn1 | 35 | – | – | –
4 | – | CCCc1cc(-c2n[nH]c(N)n2)ccn1 | – | – | – | inhibition in vivo at 5 mg/kg [4]: 0%
0.59 | – | CCNc1cc(-c2c[nH]cn2)ccn1 | – | 27 | – | –
5 | – | CCNc1cc(-c2nc[nH]n2)ccn1 | – | 29 | – | –
42 | – | Nc1n[nH]c(-c2ccncc2)n1 | – | 43 | – | inhibition in vivo at 23 mg/kg [8]: 73%
0.13 | 2.69 | Cc1ccc(CNc2cc(-c3n[nH]c(N)n3)ccn2)cc1 | – | – | -1.03 | inhibition in vivo at 5 mg/kg [4]: 33%
– | 4.07 | CCCCCCCCCCNc1cc(-c2n[nH]c(N)n2)ccn1 | – | – | -1.7 | Inhibition [9]: 14%; Kb [3]: 4.78 µM
1.4 | – | CCNc1cc(-c2c[nH]c(C)n2)ccn1 | – | 55 | – | –
4.6 | – | Cc1cc(-c2c[nH]c(C)n2)ccn1 | – | 24 | – | –
3.5 | 0.94 | COCCNc1cc(-c2n[nH]c(N)n2)ccn1 | 11 | 50 | -0.88 | –
0.71 | 2.15 | Nc1n[nH]c(-c2ccnc(NCc3ccccc3)c2)n1 | 21 | 72 | -0.568 | –
0.23 | 1.13 | CCNc1cc(-c2n[nH]c(N)n2)ccn1 | – | – | -0.028 | ED50 [10]: 0.87 mg/kg
3.2 | – | CN(C)c1cc(-c2n[nH]c(N)n2)ccn1 | 48 | – | – | inhibition in vivo at 5 mg/kg [4]: 80%
3.6 | – | CC(C)Nc1cc(-c2n[nH]c(N)n2)ccn1 | – | – | – | inhibition in vivo at 5 mg/kg [4]: 52%
0.56 | 0.694 | CNc1cc(-c2n[nH]c(N)n2)ccn1 | 50 | – | 0 | –
0.27 | 3.3 | CCCCCCNc1cc(-c2n[nH]c(N)n2)ccn1 | – | 40 | -1.2 | –
0.3 | 2.85 | Nc1n[nH]c(-c2ccnc(NCc3ccc(Cl)cc3)c2)n1 | 21 | – | -0.428 | –
0.14 | – | CC(C)(C)c1ccc(CNc2cc(-c3n[nH]c(N)n3)ccn2)cc1 | – | – | – | inhibition in vivo at 8 mg/kg [13]: 0%
4.7 | – | CCNc1cc(-c2n[nH]c(NCC)n2)ccn1 | 38 | – | – | inhibition in vivo at 0.5 mg/kg [14]: 21%
